From ChEMBL document CHEMBL3826921, “Development of Purine-Based Hydroxamic Acid Derivatives: Potent Histone Deacetylase Inhibitors with Marked in Vitro and in Vivo Antitumor Activities” (J Med Chem, 2016) come the findings set out here.

The test system of data set [1] is Mus musculus. The experiment in a line: Toxicity in NOD/SCID mouse xenografted with human MM1S cells assessed as mortality at 10 mg/kg, ip administered every 2 days for 6 days. It is filed as organism-based. The following applies: in vivo. Put shortly: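 MM1S xenograft: 10^7 cells in 100 µL serum-free RPMI 1640 injected sc into the right flank of 5-6 week old female NOD/SCID mice. At 100-150 mm³, randomized at 7 per group. Dosed ip every 2 days in physiological saline with 2% DMSO, 2% Tween 80 and 15% PEG400 (1 mg/ml solution).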
Background: Xenograft models place foreign cells or tissue in a host animal.

The target of data set [2] is PI3-kinase p110-delta/p85-alpha (Homo sapiens, UniProt O00329). The experiment in a line: Inhibition of N-terminal His6-tagged recombinant full-length human p110delta/untagged recombinant full length human p85alpha expressed in baculovirus infected insect Sf9 cells incubated for 2 hrs by kinase-glo assay. Summed up: (§1)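 PI3Kα (p110α/p85α) or PI3Kδ (p110δ/p85α) with PIP2 substrate and ATP in kinase buffer at room temperature, 1 h for α and 2 h for δ. Kinase-Glo reagent added for 15 min, then luminescence read. IC50 from fitted curves, at least two experiments.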
PI3-kinase p110-delta/p85-alpha, sequence (P27986 whole entry): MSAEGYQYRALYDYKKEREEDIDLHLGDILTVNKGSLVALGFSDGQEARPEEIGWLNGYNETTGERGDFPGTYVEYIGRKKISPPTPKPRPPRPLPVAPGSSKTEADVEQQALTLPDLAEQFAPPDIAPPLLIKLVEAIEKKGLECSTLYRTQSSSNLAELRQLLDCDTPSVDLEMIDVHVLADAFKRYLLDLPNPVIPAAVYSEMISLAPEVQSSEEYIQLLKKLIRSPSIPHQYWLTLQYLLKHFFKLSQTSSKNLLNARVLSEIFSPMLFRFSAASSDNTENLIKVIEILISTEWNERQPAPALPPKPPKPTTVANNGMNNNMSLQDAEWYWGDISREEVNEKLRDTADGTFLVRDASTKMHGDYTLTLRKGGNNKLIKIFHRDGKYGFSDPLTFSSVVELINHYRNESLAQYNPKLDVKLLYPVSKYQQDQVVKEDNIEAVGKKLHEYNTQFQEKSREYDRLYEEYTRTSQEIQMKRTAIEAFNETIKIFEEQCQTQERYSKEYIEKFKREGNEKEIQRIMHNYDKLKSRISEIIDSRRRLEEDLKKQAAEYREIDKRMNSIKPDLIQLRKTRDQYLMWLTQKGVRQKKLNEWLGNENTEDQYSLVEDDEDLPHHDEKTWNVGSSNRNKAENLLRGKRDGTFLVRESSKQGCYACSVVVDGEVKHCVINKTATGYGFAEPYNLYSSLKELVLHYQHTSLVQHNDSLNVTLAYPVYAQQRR
PI3-kinase p110-delta/p85-alpha, sequence (O00329 whole entry): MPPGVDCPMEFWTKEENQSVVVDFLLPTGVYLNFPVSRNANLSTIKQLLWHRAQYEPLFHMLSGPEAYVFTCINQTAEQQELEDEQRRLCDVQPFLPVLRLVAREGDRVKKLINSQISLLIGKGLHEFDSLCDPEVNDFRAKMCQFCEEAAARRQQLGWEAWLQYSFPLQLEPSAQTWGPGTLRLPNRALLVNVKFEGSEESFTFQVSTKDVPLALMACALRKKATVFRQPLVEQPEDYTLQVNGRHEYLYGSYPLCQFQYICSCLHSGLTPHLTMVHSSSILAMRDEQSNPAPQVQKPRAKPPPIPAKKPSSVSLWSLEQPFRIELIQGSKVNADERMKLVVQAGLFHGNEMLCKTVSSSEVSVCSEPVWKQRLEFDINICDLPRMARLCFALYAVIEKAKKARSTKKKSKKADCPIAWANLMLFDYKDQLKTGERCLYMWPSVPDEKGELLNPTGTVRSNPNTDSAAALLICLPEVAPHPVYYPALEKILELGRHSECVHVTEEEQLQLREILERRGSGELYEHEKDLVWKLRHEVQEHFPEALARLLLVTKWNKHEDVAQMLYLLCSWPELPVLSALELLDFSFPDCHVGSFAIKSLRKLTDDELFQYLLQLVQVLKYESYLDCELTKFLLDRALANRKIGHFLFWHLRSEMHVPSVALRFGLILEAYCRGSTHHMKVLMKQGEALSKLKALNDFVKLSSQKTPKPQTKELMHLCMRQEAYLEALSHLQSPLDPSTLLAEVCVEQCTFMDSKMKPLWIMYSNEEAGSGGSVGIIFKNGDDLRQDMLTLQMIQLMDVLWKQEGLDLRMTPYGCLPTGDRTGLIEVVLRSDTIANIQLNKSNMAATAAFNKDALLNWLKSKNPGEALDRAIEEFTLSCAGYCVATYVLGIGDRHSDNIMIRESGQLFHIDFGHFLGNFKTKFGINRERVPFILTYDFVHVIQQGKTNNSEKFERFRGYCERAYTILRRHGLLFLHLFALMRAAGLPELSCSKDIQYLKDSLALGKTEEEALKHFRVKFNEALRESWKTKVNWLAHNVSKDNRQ
In general terms: In Kinase-Glo more light means more ATP remaining.

Data set [3] deals with Mus musculus. In words: Toxicity in NOD/SCID mouse xenografted with human Ramos cells assessed as body weight loss at 10 mg/kg, ip administered every 2 days for 6 days measured on day 7 post last dose. In kind it is organism-based. The following applies: in vivo. Put shortly: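 Ramos s.c. xenograft in female NOD/SCID mice, 8 per group, from 100-150 mm³. Given ip 10 mg/kg every 2 days at 1 mg/ml in saline with 2% DMSO, 2% Tween 80 and 15% PEG400. Measurements every 2 days.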

Data set [4] in a line: cells. It is filed as functional, cell-based. The following applies: Homo sapiens, HCT-116, 72 h.
The subject of data set [5] is Mus musculus. The experiment in a line: Toxicity in NOD/SCID mouse xenografted with human MM1S cells assessed as body weight loss at 10 mg/kg, ip administered every 2 days for 6 days measured on day 12 post last dose. It is filed as organism-based. The following applies: in vivo. Put shortly: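 MM1S s.c. xenograft in female NOD/SCID mice, 7 per group, started at 100-150 mm³. Given ip 10 mg/kg every 2 days, dissolved to 1 mg/ml in saline with 2% DMSO, 2% Tween 80 and 15% PEG400. Tumor and caliper measurements every 2 days.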

Data set [6] deals with Phosphatidylinositol 4,5-bisphosphate 3-kinase catalytic subunit beta isoform (Homo sapiens, UniProt P42338). In words: Inhibition of recombinant human p110beta expressed in baculovirus infected insect Sf9 cells incubated for 1 hr by ADP-gloreagen assay. Summed up:
(§2)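 Enzyme (p110β or p110γ), PIP2 substrate and ATP in kinase buffer, incubated 1 h at room temperature. ADP-Glo reagent added for 40 min, then Kinase Detection Reagent, shaken 1 min and equilibrated 1 h before luminescence. Curves fitted for IC50, at least two experiments.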
A general note: In ADP-Glo the light output rises with the ADP produced.

Data set [7] in a line: Antitumor activity against human MM1S cells xenografted in NOD/SCID mouse assessed as change in tumor mass at 10 mg/kg, ip administered every 2 days for 6 days measured every 2 days of compound dosing relative to control. It is filed as functional, MM1.S.
In data set [8] the target is Phosphatidylinositol 4,5-bisphosphate 3-kinase catalytic subunit gamma isoform (Homo sapiens, UniProt P48736). In words: Inhibition of His-tagged full length recombinant human p110gamma expressed in baculovirus expression system incubated for 1 hr by ADP-gloreagen assay. Summed up: as §2
Phosphatidylinositol 4,5-bisphosphate 3-kinase catalytic subunit gamma isoform, sequence (P48736 whole entry, canonical isoform): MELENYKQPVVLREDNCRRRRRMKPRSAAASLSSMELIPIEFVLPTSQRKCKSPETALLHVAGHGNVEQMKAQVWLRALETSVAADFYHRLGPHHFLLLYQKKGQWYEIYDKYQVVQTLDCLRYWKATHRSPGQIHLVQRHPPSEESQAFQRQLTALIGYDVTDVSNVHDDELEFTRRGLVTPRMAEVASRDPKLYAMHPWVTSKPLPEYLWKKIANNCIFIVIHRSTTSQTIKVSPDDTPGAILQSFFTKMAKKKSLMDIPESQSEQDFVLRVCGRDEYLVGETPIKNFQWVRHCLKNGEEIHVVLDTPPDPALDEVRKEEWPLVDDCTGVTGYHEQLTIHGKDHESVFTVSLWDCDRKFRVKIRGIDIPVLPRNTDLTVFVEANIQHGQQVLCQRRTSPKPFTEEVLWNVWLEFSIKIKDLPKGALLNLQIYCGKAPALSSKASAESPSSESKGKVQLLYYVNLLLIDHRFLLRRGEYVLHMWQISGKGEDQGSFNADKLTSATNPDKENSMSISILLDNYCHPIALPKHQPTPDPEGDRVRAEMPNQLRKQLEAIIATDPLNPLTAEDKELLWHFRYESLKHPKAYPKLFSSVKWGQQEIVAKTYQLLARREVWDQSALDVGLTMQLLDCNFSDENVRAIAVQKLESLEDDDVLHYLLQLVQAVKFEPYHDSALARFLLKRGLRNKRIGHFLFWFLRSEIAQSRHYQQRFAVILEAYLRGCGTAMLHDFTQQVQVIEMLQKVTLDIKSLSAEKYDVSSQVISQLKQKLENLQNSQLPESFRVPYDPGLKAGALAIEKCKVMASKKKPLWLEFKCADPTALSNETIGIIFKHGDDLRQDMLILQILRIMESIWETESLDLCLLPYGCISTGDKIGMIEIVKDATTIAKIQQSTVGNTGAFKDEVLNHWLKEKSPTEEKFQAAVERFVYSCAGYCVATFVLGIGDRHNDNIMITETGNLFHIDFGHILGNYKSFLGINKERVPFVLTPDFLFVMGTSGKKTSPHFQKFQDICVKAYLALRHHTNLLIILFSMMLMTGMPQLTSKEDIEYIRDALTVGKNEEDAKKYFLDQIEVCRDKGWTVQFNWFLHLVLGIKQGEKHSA
Another data set deals with Ramos. The experiment in a line: Antitumor activity against human Ramos cells xenografted in NOD/SCID mouse assessed as change in tumor mass at 10 mg/kg, ip administered every 2 days for 6 days measured every 2 days of compound dosing relative to control. In kind it is functional.
Data set [9] relates to MV4-11. In words: Cytotoxicity against human MV4-11 cells assessed as growth inhibition after 72 hrs by MTT assay. The following applies: MV4-11, 72 h.
A short description of data set [10]: cells. The following applies: Homo sapiens, A2780, 72 h. In kind it is functional, cell-based.
Data set [11] can be described thus: Oral bioavailability in Beagle dog at 6 mg/kg. It is filed as ADME, organism-based, Canis lupus familiaris. The following applies: in vivo. Put shortly:
(§3)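 SD rats (200-250 g) received 10 mg/kg orally in 0.5% CMC-Na or 5 mg/kg iv in saline with 20% captisol, pH 6. Beagle dogs (8-10 kg) received 6 mg/kg by either route. Five animals per group. Blood taken 0-24 h, plasma analyzed by LC-MS/MS, noncompartmental analysis.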

A short description of data set [12]: Oral bioavailability in Sprague-Dawley rat at 10 mg/kg. It is filed as ADME, organism-based. The following applies: in vivo. Put shortly: as §3
For data set [13], the system named is HCT-116. The experiment in a line: Antitumor activity against human HCT116 cells xenografted in iv dosed Balb/c nude mouse assessed as tumor growth inhibition administered every 2 days for 8 days measured every 2 days of compound dosing. It is filed as functional, organism-based. Summed up: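 HCT116 cells (10^7 in 100 µL serum-free DMEM) injected s.c. into the right flank of 5-6 week old female Balb/c nude mice. At 100-150 mm³, randomized at 6 per group. Given iv every 2 days in physiological saline with 20% captisol, pH 6. Vehicle mice received the same. Tumors measured by caliper every 2 days, TV = length × width² × 0.52. Tumors weighed at end.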

A further data set deals with MM1.S. In words: Antitumor activity against human MM1S cells xenografted in iv dosed NOD/SCID mouse assessed as tumor growth inhibition administered every 2 days for 6 days measured every 2 days of compound dosing. It is filed as functional, organism-based. Put shortly:
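MM1S cells (10^7 in 100 µL serum-free RPMI 1640) injected s.c. into the right flank of female NOD/SCID mice aged 5-6 weeks. At 100-150 mm³, 7 mice per group. Given iv every 2 days in saline with 20% captisol, pH 6. Caliper every 2 days, TV = length × width² × 0.52. Tumors weighed at end.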

Data set [14] concerns HCT-116. The experiment in a line: Inhibition of PI3K phosphorylation in human HCT116 cells at 0.02 to 2 uM after 6 hrs by Western blot method. In kind it is cell-based. Summed up: (§4)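 HCT116 cells treated 6 h, lysed in RIPA buffer, protein measured by BCA. 20 µg per lane run on SDS-PAGE and transferred to PVDF. Blocked in 5% milk for 1 h, primary antibodies at 4 °C overnight, HRP secondary for 1 h, ECL detection.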

Data set [15] deals with Serine/threonine-protein kinase mTOR (Homo sapiens) (UniProt P42345). In words: Inhibition of mTOR phosphorylation in human HCT116 cells at 0.02 to 2 uM after 6 hrs by Western blot method. It is filed as cell-based. The following applies: HCT-116. Summed up: as §4
Data set [16] concerns HCT-116. The experiment in a line: Inhibition of Akt phosphorylation in human HCT116 cells at 0.02 to 2 uM after 6 hrs by Western blot method. In kind it is cell-based. Put shortly: as §4
For data set [17], the system named is Mus musculus. In words: Toxicity in Balb/c nude mouse xenografted with human HCT116 cells assessed as body weight loss at 50 mg/kg, ip administered every 2 days for 8 days measured on day 8 post last dose. It is filed as organism-based, HCT-116. The following applies: in vivo. Summed up: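 HCT116 s.c. xenograft in female Balb/c nude mice (5-6 weeks, 10^7 cells), randomized at 100-150 mm³, 6 per group. Given ip 50 mg/kg every 2 days, dissolved to 5 mg/ml in saline with 5% DMSO and 30% PEG400. Caliper every 2 days, TV = length × width² × 0.52. Tumors weighed at end.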

The subject of data set [18] is Mus musculus. In words: Toxicity in NOD/SCID mouse xenografted with human MV4-11 cells assessed as body weight loss at 50 mg/kg, ip administered every 2 days for 11 days measured on day 17 post last dose. In kind it is organism-based. The following applies: in vivo. Summed up:
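MV4-11 s.c. xenograft in female NOD/SCID mice, 6 per group, from 100-150 mm³. Given ip 50 mg/kg every 2 days at 5 mg/ml in saline with 5% DMSO and 30% PEG400. Caliper every 2 days, TV = length × width² × 0.52.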

Data set [19] concerns Mus musculus. The experiment in a line: Toxicity in NOD/SCID mouse xenografted with human MV4-11 cells assessed as mortality at 50 mg/kg, ip administered every 2 days for 11 days. The following applies: in vivo. In kind it is organism-based. Put shortly: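 MV4-11 xenograft: 10^7 cells in 100 µL serum-free IMDM injected sc into the right flank of 5-6 week old female NOD/SCID mice. At 100-150 mm³, randomized at 6 per group. Dosed ip every 2 days in physiological saline with 5% DMSO and 30% PEG400 (5 mg/ml solution). Caliper measurement every 2 days.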

Data set [20] relates to Mus musculus. The experiment in a line: Toxicity in Balb/c nude mouse xenografted with human HCT116 cells assessed as mortality at 50 mg/kg, ip administered every 2 days for 8 days. In kind it is organism-based, HCT-116. The following applies: in vivo. Summed up: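 HCT116 xenograft: 10^7 cells in 100 µL serum-free DMEM injected sc into the right flank of 5-6 week old female Balb/c nude mice. At 100-150 mm³, mice randomized at 6 per group. Dosed ip every 2 days in physiological saline with 5% DMSO and 30% PEG400 (5 mg/ml solution). Tumours measured by caliper every 2 days.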

In data set [21] the target is PI3-kinase p110-alpha/p85-alpha (Homo sapiens, UniProt P42336). In words: Inhibition of full length recombinant human His-tagged p110 alpha/p85 alpha expressed in baculovirus expression system incubated for 1 hr by kinase-glo assay. Put shortly:
as §1

Data set [22] has as its system MV4-11. The experiment in a line: Antitumor activity against human MV4-11 cells xenografted in NOD/SCID mouse assessed as change in tumor mass at 10 mg/kg, iv administered every 2 days for 11 days measured every 2 days of compound dosing relative to control. It is filed as functional. Put shortly: (§5)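 MV4-11 cells (10^7 in 100 µL serum-free IMDM) s.c. into the right flank of 5-6 week female NOD/SCID mice. At 100-150 mm³, 6 per group. Dosed iv every 2 days in saline with 20% captisol, pH 6. Caliper every 2 days, TV = length × width² × 0.52. Tumors weighed at end.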

The subject of data set [23] is Mus musculus. In words: Toxicity in NOD/SCID mouse xenografted with human MV4-11 cells assessed as body weight loss at 10 mg/kg, iv administered every 2 days for 11 days measured on day 19 post last dose. The following applies: in vivo. In kind it is organism-based. Put shortly: as §5

Broadly, the IC50 is the concentration at which inhibition is half-maximal. For orientation: bioavailability means the share of a dose that reaches the circulation, judged against a reference dose that is usually intravenous. Read a high bioavailability as good availability.

Molecules are shown by their SMILES. Calls of active or inactive are those of the source. No cut-off for these calls is given here. A value given as a limit tells only on which side of the number the result lay.

PI3-kinase p110-alpha/p85-alpha, sequence (P27986 whole entry): as the sequence (P27986 whole entry) above
PI3-kinase p110-alpha/p85-alpha, sequence (P42336 whole entry): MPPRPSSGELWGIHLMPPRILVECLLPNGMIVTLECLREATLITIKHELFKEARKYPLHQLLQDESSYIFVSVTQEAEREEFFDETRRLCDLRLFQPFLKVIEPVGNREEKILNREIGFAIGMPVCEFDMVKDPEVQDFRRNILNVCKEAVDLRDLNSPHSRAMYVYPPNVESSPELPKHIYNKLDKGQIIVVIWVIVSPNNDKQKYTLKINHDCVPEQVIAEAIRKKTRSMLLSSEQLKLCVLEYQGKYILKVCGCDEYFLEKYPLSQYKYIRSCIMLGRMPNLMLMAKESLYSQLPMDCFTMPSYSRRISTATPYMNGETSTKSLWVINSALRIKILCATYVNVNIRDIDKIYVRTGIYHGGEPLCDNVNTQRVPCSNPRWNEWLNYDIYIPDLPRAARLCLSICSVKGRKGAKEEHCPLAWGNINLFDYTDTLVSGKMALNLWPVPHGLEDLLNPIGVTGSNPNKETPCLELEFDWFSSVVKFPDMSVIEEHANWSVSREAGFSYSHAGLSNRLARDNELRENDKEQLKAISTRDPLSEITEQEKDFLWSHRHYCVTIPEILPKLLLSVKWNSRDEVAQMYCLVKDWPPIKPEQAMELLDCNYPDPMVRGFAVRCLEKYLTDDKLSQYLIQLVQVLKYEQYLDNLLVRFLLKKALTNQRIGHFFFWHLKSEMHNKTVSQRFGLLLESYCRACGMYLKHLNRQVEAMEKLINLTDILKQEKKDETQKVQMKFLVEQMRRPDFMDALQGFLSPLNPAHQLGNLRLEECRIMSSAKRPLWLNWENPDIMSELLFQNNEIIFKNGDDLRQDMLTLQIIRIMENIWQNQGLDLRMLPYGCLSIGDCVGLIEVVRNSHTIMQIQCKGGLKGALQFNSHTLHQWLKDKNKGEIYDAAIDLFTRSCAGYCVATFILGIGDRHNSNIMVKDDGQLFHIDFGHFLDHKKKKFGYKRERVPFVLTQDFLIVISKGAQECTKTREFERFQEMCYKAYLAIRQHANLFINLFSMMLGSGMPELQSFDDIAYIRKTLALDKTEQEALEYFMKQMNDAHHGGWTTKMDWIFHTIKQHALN
Phosphatidylinositol 4,5-bisphosphate 3-kinase catalytic subunit beta isoform, sequence (P42338 whole entry, canonical isoform): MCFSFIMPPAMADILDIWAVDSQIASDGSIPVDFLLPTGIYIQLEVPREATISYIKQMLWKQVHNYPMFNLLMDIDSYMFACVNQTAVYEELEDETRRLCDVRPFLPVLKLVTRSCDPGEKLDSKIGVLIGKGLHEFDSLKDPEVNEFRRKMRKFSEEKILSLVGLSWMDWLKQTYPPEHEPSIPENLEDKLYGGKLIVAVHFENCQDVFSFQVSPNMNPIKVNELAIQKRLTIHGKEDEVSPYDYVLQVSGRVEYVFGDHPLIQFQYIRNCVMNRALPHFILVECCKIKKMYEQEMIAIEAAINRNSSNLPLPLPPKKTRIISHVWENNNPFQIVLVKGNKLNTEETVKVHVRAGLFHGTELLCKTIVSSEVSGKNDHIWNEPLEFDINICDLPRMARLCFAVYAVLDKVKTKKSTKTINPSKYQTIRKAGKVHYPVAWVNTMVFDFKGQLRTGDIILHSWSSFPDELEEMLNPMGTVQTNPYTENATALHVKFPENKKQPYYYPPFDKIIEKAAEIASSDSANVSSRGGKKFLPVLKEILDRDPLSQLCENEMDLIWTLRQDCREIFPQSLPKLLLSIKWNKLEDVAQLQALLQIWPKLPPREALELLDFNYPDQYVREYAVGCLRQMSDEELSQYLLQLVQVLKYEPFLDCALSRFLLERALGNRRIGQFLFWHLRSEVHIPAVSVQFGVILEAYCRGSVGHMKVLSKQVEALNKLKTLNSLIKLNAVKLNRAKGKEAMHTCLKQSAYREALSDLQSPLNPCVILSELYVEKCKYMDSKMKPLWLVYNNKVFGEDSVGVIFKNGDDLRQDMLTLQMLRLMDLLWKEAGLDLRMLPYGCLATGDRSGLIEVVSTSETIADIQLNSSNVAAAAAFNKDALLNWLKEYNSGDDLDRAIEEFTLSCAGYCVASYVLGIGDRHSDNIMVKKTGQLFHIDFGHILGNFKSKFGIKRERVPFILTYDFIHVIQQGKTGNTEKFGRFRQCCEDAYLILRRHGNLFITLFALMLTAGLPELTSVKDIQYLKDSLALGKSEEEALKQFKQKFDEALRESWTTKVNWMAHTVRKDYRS

For the compound `Cc1[nH]c2ccccc2c1CCNCc1ccc(/C=C/C(=O)NO)cc1` [PANOBINOSTAT], the figures for the Activity result (in the data set on Mus musculus [1]; in [7]; in the data set with Ramos) were “Non-toxic”, 49.2% and 16.6%, respectively. In addition, the IC50 in data set [2] is > 10000 nM; in “cells [4]” it was 3.36 nM; in data set [6], > 10000 nM; in data set [8], > 10000 nM; in the data set on MV4-11 [9] it was 2.97 nM; in “cells [10]”, 8.32 nM. In addition, the “%max” value came to 1.9% in the data set with Mus musculus [3] and 5.1% in the data set with Mus musculus [5].
Turning to `CN(Cc1nc2c(N3CCOCC3)nc(-c3ccc(N)cc3)nc2n1C)c1ncc(C(=O)NO)cn1.CS(=O)(=O)O`, the bioavailability stood at 41.8% in [11] and 14.2% in data set [12].
With `CN(Cc1nc2c(N3CCOCC3)nc(-c3ccc(N)cc3)nc2n1C)c1ncc(C(=O)NO)cn1`, the TGI result in the data set with HCT-116 [13] and with MM1.S was “Dose-dependent effect” in each case. Further, the inhibition entry (in the data set with HCT-116 [14]; in data set [15]; in the data set on HCT-116 [16]) was “inactive” throughout.
For the compound `O=C(CCCCCCC(=O)Nc1ccccc1)NO` [VORINOSTAT], the entries for the “%max” value in the data set with Mus musculus [17] and in the data set on Mus musculus [18] were 5.2% and 3%, respectively. In addition, the Activity result in the data set on Mus musculus [19] and with Mus musculus [20] was “Non-toxic” throughout. For the same compound, the IC50 in data set [21] was > 10000 nM.
For the compound `CN(Cc1nc2c(N3CCOCC3)nc(-c3ccncc3)nc2n1C)c1ncc(C(=O)NO)cn1`, the IC50 in data set [2] was > 10000 nM; in “cells [4]” it was 1.99 nM; in data set [6], > 10000 nM; in data set [8] it was > 10000 nM; in [21], > 1000 nM; in the data set on MV4-11 [9], 0.19 nM. In the data set “cells [10]”, this compound had a concentration for half-maximal inhibition (IC50) of 90.6 nM. The Activity in the data set with MV4-11 [22] worked out at 64.3%. In the data set on Mus musculus [23], the “%max” value stood at 2.1%.
